In article PMC2947205 (Science (New York, N.Y.), 2009):
Like-named read-outs stand apart in the source and are kept apart here.

Tests used:
sigma-1 receptor [1] = target: T1, sigma-1 receptor (Rattus norvegicus, UniProt Q9R0C9); test: Protection of [125I]-IACoc photolabeling in rat liver membranes; assay type: binding; conditions: for protection against sigma-1 receptor [125I]-IACoc photolabeling (in words): even at these high concentrations (50 and 100 μM); for protection of [125I]-IACoc photolabeling of the 26-kD sigma-1 receptor: 1 nM [125I]-IACoc
T1 sequence (Q9R0C9 whole entry): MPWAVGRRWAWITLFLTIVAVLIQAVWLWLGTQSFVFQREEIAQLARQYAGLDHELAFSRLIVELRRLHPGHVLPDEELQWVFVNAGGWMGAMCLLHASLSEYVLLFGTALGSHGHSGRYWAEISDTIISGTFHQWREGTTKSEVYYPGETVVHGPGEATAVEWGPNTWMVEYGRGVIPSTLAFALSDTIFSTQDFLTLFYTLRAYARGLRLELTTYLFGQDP

WT mice = test: Open-field assay, WT mice; assay type: in vivo, mouse
[2] = test system: human cardiac Na+ channel hNav1.5; test: Patch-clamp INa in HEK293 cells stably expressing hNav1.5; assay type: cell-based; conditions: 100 μM, steps from −80 to −10 mV, n = 3
Summary of the method: (§1)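 Whole-cell INa was recorded in hNav1.5-expressing cells (HEK293; COS-7 transiently transfected). Currents were evoked by steps from −80 to −10 mV before, during and after washout of 100 μM test compound. Inhibition was derived from peak INa, reported as mean ± SEM of n = 3 cells.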

[3] = test system: human cardiac Na+ channel hNav1.5; test: Patch-clamp INa in COS-7 cells transiently transfected with hNav1.5; assay type: cell-based; conditions: 100 μM, n = 3
Summary of the method: as §1

sigma-1 receptor [4] = target: T1, sigma-1 receptor; test: Protection of [125I]IAF photolabeling of sigma-1 receptor in rat liver membranes; assay type: binding; conditions: for protection of [125I]IAF photolabeling of the sigma-1 receptor: 1 nM [125I]IAF
KO myocytes = test: Patch-clamp INa in sigma-1 receptor KO neonatal cardiac myocytes; assay type: cell-based, mouse; conditions: 100 μM, n = 7
Summary of the method: (§2)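 Neonatal cardiac myocytes came from wild-type and sigma-1 receptor knock-out mice. INa was evoked by steps from −80 to −10 mV and recorded in the absence of, during and after washout of 100 μM test compound.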

[5] = test system: WT neonatal cardiac myocytes; test: Patch-clamp INa in WT neonatal cardiac myocytes; assay type: cell-based; conditions: Mus musculus, read-out: inhibition of INa
Summary of the method: as §2

sigma-1 receptor KO mice = test: Open-field assay, sigma-1 receptor KO mice; assay type: in vivo, mouse; conditions: 3 mg/kg, ip, n = 6
sigma-2 receptor [6] = target: T2, sigma-2 receptor (Homo sapiens, UniProt Q5BJF2); test: Sigma-2 receptor binding
T2 sequence (Q5BJF2 whole entry, species assumed): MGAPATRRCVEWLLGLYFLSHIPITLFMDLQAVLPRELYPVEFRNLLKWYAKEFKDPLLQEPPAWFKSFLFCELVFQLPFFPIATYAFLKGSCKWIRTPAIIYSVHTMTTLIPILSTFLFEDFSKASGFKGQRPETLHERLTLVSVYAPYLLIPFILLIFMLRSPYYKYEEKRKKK

sigma-1 receptor [7] = target: T3, sigma-1 receptor (Homo sapiens, UniProt Q99720); conditions: read-out: sigma-1 Kd; cited from earlier work
T3 sequence (Q99720 whole entry, species assumed): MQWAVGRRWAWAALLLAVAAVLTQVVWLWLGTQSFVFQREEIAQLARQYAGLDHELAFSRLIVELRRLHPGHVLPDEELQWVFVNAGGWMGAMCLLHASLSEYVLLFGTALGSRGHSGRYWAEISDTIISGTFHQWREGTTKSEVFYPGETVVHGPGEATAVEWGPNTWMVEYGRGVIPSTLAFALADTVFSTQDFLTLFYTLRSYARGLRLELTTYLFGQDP

sigma-2 receptor [8] = target: T2, sigma-2 receptor; conditions: read-out: sigma-2 Kd; cited from earlier work
sigma-1 receptor [9] = target: T3, sigma-1 receptor; test: Competition binding against
sigma-2 receptor [10] = target: T4, sigma-2 receptor (Rattus norvegicus, UniProt Q5U3Y7); test: Protection of [125I]IAF photolabeling of sigma-2 receptor in rat liver membranes; assay type: binding; conditions: for protection of [125I]IAF sigma-2 receptor photolabeling: 1 nM [125I]IAF
T4 sequence (Q5U3Y7 1-176): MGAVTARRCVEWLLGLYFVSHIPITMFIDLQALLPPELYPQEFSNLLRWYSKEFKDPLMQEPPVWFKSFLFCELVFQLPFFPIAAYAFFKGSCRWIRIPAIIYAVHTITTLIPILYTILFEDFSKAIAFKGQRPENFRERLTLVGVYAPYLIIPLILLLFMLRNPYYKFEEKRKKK

In the case of `CNCCc1c[nH]c2ccccc12` [N-methyltryptamine], the “protection against sigma-1 receptor [125I]-IACoc photolabeling (in words)” value (sigma-1 receptor [1]) is reported as “protected minimally”.

For `CN(C)CCc1c[nH]c2ccccc12` [DMT, N,N-dimethyltryptamine], the “distance traveled in open-field assay (hypermobility)” value (WT mice; 2 mg/kg ip, 2 hours after pargyline (75 mg/kg, ip), n = 12) was 7025 ± 524.1 cm, the “inhibition of INa” value [2] was 62 ± 3% and the “inhibition of INa” value [3] was 22 ± 4%. For the same compound, the “protection of [125I]IAF photolabeling of the sigma-1 receptor” value (from here on “protection … of the sigma-1 receptor”) (sigma-1 receptor [4]; 10 μM) was 31%, the “protection … of the sigma-1 receptor” value (sigma-1 receptor [4]; 50 μM) was 43% and the “protection … of the sigma-1 receptor” value (sigma-1 receptor [4]; 100 μM) was 69%. The “protection of [125I]-IACoc photolabeling of the 26-kD sigma-1 receptor” value (sigma-1 receptor [1]; 50 μM) was 61%, the “protection of [125I]-IACoc photolabeling of the 26-kD sigma-1 receptor” value (sigma-1 receptor [1]; 100 μM) was ~100% and the “reduction of INa” value (KO myocytes) was 7 ± 2%. The inhibition at 100 µM [5] was 29 ± 3%.

For `CN[C@@H](C)Cc1ccccc1` [methamphetamine, reference compound], the “hypermobility in open-field assay (in words)” value (WT mice; 3 mg/kg, ip, n = 6) was “induced hypermobility” and the “hypermobility in open-field assay (in words)” value (sigma-1 receptor KO mice) was “induced hypermobility”.

`CNCCc1ccc(O)cc1` [N-methyltyramine] gave a Kd (sigma-2 receptor [6]; read-out: sigma-2 receptor Kd) of 6.61 µM.

In the case of `CC(C)=CCN1CC[C@]2(C)c3cc(O)ccc3C[C@H]1[C@H]2C` [(+)-pentazocine, reference compound], the “protection of sigma-1 receptor photolabeling (in words)” value (sigma-1 receptor [4]; 10 μM, [125I]-IACoc or [125I]IAF) is reported as “protected”.

For `CC1CN(CCCc2ccc(N=[N+]=[N-])c(I)c2)CC(C)O1` (stereo not shown) [[^125I]IAF, 1-N-(2′,6′-dimethyl-morpholino)-3-(4-azido-3-[^125I]iodo-phenyl) propane], the Kd (sigma-1 receptor [7]) is given as 0.194 µM and the Kd (sigma-2 receptor [8]) is given as 2.78 µM.

With `NCCc1c[nH]c2ccccc12` [tryptamine] the Kd (sigma-2 receptor [6]) was 4.91 µM, the “protection against sigma-1 receptor [125I]-IACoc photolabeling (in words)” value (sigma-1 receptor [1]) was “protected minimally” and the Kd (sigma-1 receptor [9]) was 431 µM. The “protection of [125I]IAF sigma-2 receptor photolabeling” value (sigma-2 receptor [10]; 10 μM) was 47%, the “protection of [125I]IAF sigma-2 receptor photolabeling” value (sigma-2 receptor [10]; 50 μM) was 78% and the “protection of [125I]IAF sigma-2 receptor photolabeling” value (sigma-2 receptor [10]; 100 μM) was 79%.

With `O=C(CCCN1CCC(O)(c2ccc(Cl)cc2)CC1)c1ccc(F)cc1` [haloperidol, reference compound] the “protection of sigma-2 receptor photolabeling (in words)” value (sigma-2 receptor [10]; 10 μM, [125I]IAF) was “protected”.

For `COC(=O)C1C(OC(=O)c2ccc(N=[N+]=[N-])c(I)c2)CC2CCC1N2C` (stereo not shown) [[^125I]-IACoc, 3-[^125I]iodo-4-azidococaine], the Kd (sigma-1 receptor [7]) is given as 0.000126 µM.

`NCCc1ccccc1` [phenethylamine] showed a Kd (sigma-2 receptor [6]) of 7.31 µM and a Kd (sigma-1 receptor [9]) of 97.4 µM.

With `NCCc1ccc(O)cc1` [tyramine] the Kd (sigma-1 receptor [9]) was > 30000 µM.
